Source: paper PMC8359148 (ACS Omega, 2021)
“Also recorded” adds a separate entry of the source.

Experiments:
[1] = tested on: wild-type P. falciparum 3D7 cells; experiment: dose–response assay against 3D7 cells; assay type: cell-based; conditions: Plasmodium falciparum, 3D7, read-out: EC50 3D7
Method in brief: (§1)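 Dose–response EC50 values, each from three or more independent experiments. Dd2 and 3D7 runs use chloroquine as comparator. The selectivity index is calculated as HepG2 EC50 divided by Dd2 EC50.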

[2] = tested on: HepG2 (liver hepatocellular carcinoma) cells; experiment: HepG2; assay type: cell-based, human; conditions: for selectivity index (SI): HepG2 EC50/EC50 Dd2 cells; for EC50: Homo sapiens, HepG2, read-out: EC50 HepG2
Method in brief: as §1

[3] = tested on: chloroquine-resistant P. falciparum Dd2 parasites; experiment: SYBR Green I dose–response assay against Dd2 parasites; assay type: cell-based; conditions: Plasmodium falciparum, DD2, read-out: EC50 Dd2, chloroquine-resistant P. falciparum Dd2, three or more independent experiments
Method in brief: as §1

[4] = tested on: tightly synchronized P. falciparum Dd2 cells; experiment: developmental stage-specific action; assay type: cell-based, Plasmodium falciparum
Method in brief: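 Tightly synchronized Dd2 cultures are treated with 1.25 μM test compound at 6, 18, 30 or 42 HPI, with 0.1% DMSO-treated infected RBCs as negative control and DHA and atovaquone as positive controls. Every 12 h, Giemsa-stained smears are read. Flow cytometry samples are fixed in 4% paraformaldehyde/0.0075% glutaraldehyde, permeabilized with 0.25% Triton X-100, RNase-treated (50 μg/mL) and YOYO-1 stained; parasitemia is taken by flow cytometry.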

[5] = chemical stability; assay type: physicochemical
[6] = tested on: P. falciparum Dd2 cultures; experiment: kinetic kill experiments; assay type: cell-based, Plasmodium falciparum; conditions: for EC50: Plasmodium falciparum, DD2, read-out: 5 × EC50
Method in brief: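 Asynchronous Dd2 cultures are exposed to test compound for 6, 12, 24 or 48 h at 0.15% DMSO, then washed three times in RPMI and resuspended in culture medium. Parasite growth is monitored daily for 96 h. DHA (50 nM) and atovaquone (6.6 nM) serve as controls.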

[7] = solubility; assay type: physicochemical
Method in brief: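 DMSO solubility is tested up to 100 mM, the highest concentration tested. For aqueous solubility, PBS is slowly titrated into 10 mM DMSO stock to give 100 μM, the highest concentration tested. Clarity is checked visually against a PBS standard at room temperature over 24 h.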

## CC[C@@]12C=C(C(=O)OC)n3c(c(c4ccccc43)CCN(C(=O)c3cccnc3)CCC1)[C@@H]2c1ccc(O)cc1 [Compound 25, methyl (11S,19S)-11-ethyl-19-(4-hydroxyphenyl)-15-(pyridine-3-carbonyl)-8,15-diazatetracyclo[9.6.2.0^2,7.0^8,18]nonadeca-1(18),2(7),3,5,9-pentaene-9-carboxylate]
[1]
  EC50: 2250 ± 400 nM
[2]
  selectivity index (SI): >45
  EC50: > 25000 nM
[3]
  EC50: 550 ± 70 nM

## CC[C@@]12C=C(C(=O)OC)n3c(c(c4ccccc43)CCN(C(=O)c3ccco3)CCC1)[C@@H]2c1ccc(O)cc1 [Compound 26, methyl (11S,19S)-11-ethyl-15-(furan-2-carbonyl)-19-(4-hydroxyphenyl)-8,15-diazatetracyclo[9.6.2.0^2,7.0^8,18]nonadeca-1(18),2(7),3,5,9-pentaene-9-carboxylate]
[1]
  EC50: 1800 ± 360 nM
[2]
  selectivity index (SI): >10
  EC50: > 25000 nM
[3]
  EC50: 2480 ± 330 nM

## CC[C@@]12C=C(C(=O)OC)n3c(c(c4ccccc43)CCN(C(=O)c3cncnc3)CCC1)[C@@H]2c1ccc(O)cc1 [Compound 27, methyl (11S,19S)-11-ethyl-19-(4-hydroxyphenyl)-15-(pyrimidine-5-carbonyl)-8,15-diazatetracyclo[9.6.2.0^2,7.0^8,18]nonadeca-1(18),2(7),3,5,9-pentaene-9-carboxylate]
[1]
  EC50: 1990 ± 300 nM
[2]
  selectivity index (SI): >34
  EC50: > 25000 nM
[3]
  EC50: 730 ± 110 nM

## CC[C@@]12C=C(C(=O)OC)n3c(c(c4ccccc43)CCN(C(=O)c3ccno3)CCC1)[C@@H]2c1ccc(O)cc1 [Compound 28, methyl (11S,19S)-11-ethyl-19-(4-hydroxyphenyl)-15-(1,2-oxazole-5-carbonyl)-8,15-diazatetracyclo[9.6.2.0^2,7.0^8,18]nonadeca-1(18),2(7),3,5,9-pentaene-9-carboxylate]
[1]
  EC50: 970 ± 30 nM
[2]
  selectivity index (SI): >11
  EC50: > 25000 nM
[3]
  EC50: 2140 ± 360 nM

## CC[C@@]12C=C(C(=O)OC)n3c(c(c4ccccc43)CCN(C(=O)c3ccccn3)CCC1)[C@@H]2c1ccc(O)cc1 [Compound 30, methyl (11S,19S)-11-ethyl-19-(4-hydroxyphenyl)-15-(pyridine-2-carbonyl)-8,15-diazatetracyclo[9.6.2.0^2,7.0^8,18]nonadeca-1(18),2(7),3,5,9-pentaene-9-carboxylate]
[4]; Dd2 cells treated at 6, 18 and 30 HPI, 5 x EC50
  parasitemia (flow cytometry): remarkable decrease in parasitemia
[4]; Dd2 cells treated at 42 HPI, 5 x EC50
  effect on maturation when treated at 42 HPI: did not inhibit maturation
[4]; synchronized Dd2, 5 x EC50 (1.25 μM), treated at 6, 18, 30 and 42 HPI
  stage-specific activity: prevents exit on the parasite from the schizont stage; also recorded: arrested at the late schizont stage; also recorded: do not advance beyond the late schizont stage; also recorded: act specifically on the trophozoite/schizont stage
[1]
  EC50: 1190 ± 250 nM
[5]; 100 μM, PBS pH 2.0 (1.95), 24 h room temperature then 24 h 37 °C, TLC and NMR
  chemical stability in acidified PBS: no compound breakdown; also recorded: no degradation
[5]; 100 μM, PBS pH 7.4, 24 h room temperature then 24 h 37 °C, TLC and NMR
  chemical stability in PBS pH 7.4: no compound breakdown; also recorded: no degradation
[5]; 100 °C for multiple hours
  chemical stability during NMR experiments: without showing compound breakdown
[2]
  selectivity index (SI): >100
  EC50: > 25000 nM
[3]
  EC50: 250 ± 4 nM
[6]; 5× EC50, 24 h treatment, based on the 96 h time point
  effect after 24 h treatment: reduces parasitemia
[6]; 5× EC50, 48 h treatment
  effect after 48 h treatment: more dramatic parasitocidal effect
[6]; Dd2 cultures, 5 × EC50, treatment time required to kill
  kill rate: >24 h
[7]; PBS buffer, aqueous buffer, kinetic from dmso stock
  solubility at 24 h: ≥ 0.1 mM
[7]; biological grade DMSO, organic solvent or mixture
  solubility: ≥ 100 mM

## CC[C@@]12C=C(C(=O)OC)n3c(c(c4ccccc43)CCN(C(=O)c3cncc(Cl)c3)CCC1)[C@@H]2c1ccc(O)cc1 [Compound 32, methyl (11S,19S)-15-(5-chloropyridine-3-carbonyl)-11-ethyl-19-(4-hydroxyphenyl)-8,15-diazatetracyclo[9.6.2.0^2,7.0^8,18]nonadeca-1(18),2(7),3,5,9-pentaene-9-carboxylate]
[1]
  EC50: 2220 ± 340 nM
[2]
  selectivity index (SI): >51
  EC50: > 25000 nM
[3]
  EC50: 490 ± 100 nM

## CC[C@@]12C=C(C(=O)OC)n3c(c(c4ccccc43)CCN(C(=O)c3cncc(Br)c3)CCC1)[C@@H]2c1ccc(O)cc1 [Compound 33, methyl (11S,19S)-15-(5-bromopyridine-3-carbonyl)-11-ethyl-19-(4-hydroxyphenyl)-8,15-diazatetracyclo[9.6.2.0^2,7.0^8,18]nonadeca-1(18),2(7),3,5,9-pentaene-9-carboxylate]
[1]
  EC50: 1700 ± 320 nM
[2]
  selectivity index (SI): >38
  EC50: > 25000 nM
[3]
  EC50: 650 ± 9 nM

## CC[C@@]12C=C(C(=O)OC)n3c(c(c4ccccc43)CCN(C(=O)c3ccccc3)CCC1)[C@@H]2c1ccc(O)cc1 [Compound 34, methyl (11S,19S)-15-benzoyl-11-ethyl-19-(4-hydroxyphenyl)-8,15-diazatetracyclo[9.6.2.0^2,7.0^8,18]nonadeca-1(18),2(7),3,5,9-pentaene-9-carboxylate]
[1]
  EC50: 6600 ± 1060 nM
[3]
  EC50: 2950 ± 1140 nM

## C[C@H]1[C@@H](O)O[C@@H]2O[C@@]3(C)CC[C@H]4[C@H](C)CC[C@@H]1[C@@]24OO3 [Dihydroartemisinin (DHA), Dihydroartemisinin, reference compound]
[6]
  EC50: 50 nM

## O=C1C(O)=C([C@H]2CC[C@H](c3ccc(Cl)cc3)CC2)C(=O)c2ccccc21 [atovaquone, reference compound]
[6]
  EC50: 6.6 nM
